# Measured values as given in ChEMBL document CHEMBL3046793, “Fungicidal property of Curcuma longa L. rhizome-derived curcumin against phytopathogenic fungi in a greenhouse” (2003).
# What was measured:
# Type in all cases: functional
# [1] = system: Blumeria graminis; test: Fungicidal activity against Blumeria graminis infected first-leaf stage of barley plant at 500 mg/l applied as spray under green house conditions relative to control
# [2] = system: Blumeria graminis; test: Fungicidal activity against Blumeria graminis infected first-leaf stage of barley plant at 1000 mg/l applied as spray under green house conditions relative to control
# Procedure, shortened: (§1)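 Barley at fully expanded first leaf (four plants/pot) sprayed with test material (DMSO stock diluted in water with Tween 20 at 250 µg/mL), greenhouse 1 day, then dusted with E. graminis conidia from infected barley (8 treated pots per source pot). Controls got Tween 20 solution. Control value = (untreated − treated disease area)/untreated × 100; triplicate.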
# [3] = system: Puccinia recondita; test: Fungicidal activity against Puccinia recondita infected first leaf stage of wheat plant at 500 mg/l applied as spray after 10 days under green house conditions relative to control
# Procedure, shortened: (§2)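 Whole-plant greenhouse spray assay: sample dissolved in DMSO, diluted in water with Tween 20 (250 µg/mL), 50 mL sprayed over two pots; plants held 1 day before inoculation with P. recondita; controls got Tween 20 solution. Control value = (untreated − treated disease area)/untreated × 100; three replicates.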
# [4] = system: Puccinia recondita; test: Fungicidal activity against Puccinia recondita infected first leaf stage of wheat plant at 1000 mg/l applied as spray after 10 days under green house conditions relative to control; procedure, shortened: as §2
# [5] = system: Phytophthora infestans; test: Fungicidal activity against Phytophthora infestans infected second leaf-stage of tomato plant at 500 mg/l applied as spray after 4 days under green house conditions relative to control
# [6] = system: Phytophthora infestans; test: Fungicidal activity against Phytophthora infestans infected second leaf-stage of tomato plant at 1000 mg/l applied as spray after 4 days under green house conditions relative to control
# [7] = system: Botrytis cinerea; test: Fungicidal activity against Botryotinia fuckeliana infected first-leaf stage of cucumber plant at 500 mg/l applied as spray after 4 to 5 days under green house conditions relative to control
# [8] = system: Botrytis cinerea; test: Fungicidal activity against Botryotinia fuckeliana infected first-leaf stage of cucumber plant at 1000 mg/l applied as spray after 4 to 5 days under green house conditions relative to control
# [9] = system: Rhizoctonia solani; test: Fungicidal activity against Rhizoctonia solani infected in third leaf stage of rice plant at 1000 mg/l applied as spray after 5 days under green house conditions relative to control
# Procedure, shortened: (§3)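 Rice at third leaf (three plants/pot) sprayed with sample in DMSO/Tween 20 (250 µg/mL) water; after 1 day inoculated by injecting at plant base R. solani inoculum (7-day wheat bran culture at 25 °C, macerated 500 g/L water). Held 5 days in lit chamber at 28 °C. Control value from diseased area against Tween-sprayed controls; triplicate.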
# [10] = system: Rhizoctonia solani; test: Fungicidal activity against Rhizoctonia solani infected in third leaf stage of rice plant at 500 mg/l applied as spray after 5 days under green house conditions relative to control
# [11] = system: Pyricularia grisea; test: Fungicidal activity against Magnaporthe grisea infected second leaf stage of rice plant at 500 mg/l applied as spray after 5 days under green house conditions relative to control
# Procedure, shortened: (§4)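 Rice at second leaf (three plants/pot) sprayed with sample (DMSO, diluted in water with 250 µg/mL Tween 20), greenhouse 1 day. Inoculated with conidia (1 × 10^6 spores/mL), 24 h at 25 °C and 100% RH, then 5 days lit at 26 ± 2 °C and 85% RH. Severity scored; control value from diseased area against Tween-sprayed controls; triplicate.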
# [12] = system: Pyricularia grisea; test: Fungicidal activity against Magnaporthe grisea infected second leaf stage of rice plant at 1000 mg/l applied as spray after 5 days under green house conditions relative to control; procedure, shortened: as §4
# [13] = system: Botrytis cinerea; test: Fungicidal activity against Botryotinia fuckeliana infected first-leaf stage of cucumber plant at 50 mg/l applied as spray after 4 to 5 days under green house conditions relative to control
# [14] = system: Puccinia recondita; test: Fungicidal activity against Puccinia recondita infected first leaf stage of wheat plant at 50 mg/l applied as spray after 10 days under green house conditions relative to control
# [15] = system: Phytophthora infestans; test: Fungicidal activity against Phytophthora infestans infected second leaf-stage of tomato plant at 50 mg/l applied as spray after 4 days under green house conditions relative to control
# [16] = system: Rhizoctonia solani; test: Fungicidal activity against Rhizoctonia solani infected in third leaf stage of rice plant at 50 mg/l applied as spray after 5 days under green house conditions relative to control
# [17] = system: Pyricularia grisea; test: Fungicidal activity against Magnaporthe grisea infected second leaf stage of rice plant at 50 mg/l applied as spray after 5 days under green house conditions relative to control
# [18] = system: Blumeria graminis; test: Fungicidal activity against Blumeria graminis infected first-leaf stage of barley plant at 50 mg/l applied as spray under green house conditions relative to control
# [19] = system: Botrytis cinerea; test: Fungicidal activity against Botryotinia fuckeliana infected first-leaf stage of cucumber plant at 125 mg/l applied as spray after 4 to 5 days under green house conditions relative to control
# Procedure, shortened: (§5)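 Cucumber at first leaf (one plant/pot) sprayed with sample in DMSO/Tween 20 (250 µg/mL) water; controls Tween 20 solution. After 1 day, leaf-sprayed with B. cinerea conidia (1 × 10^6 spores/mL; 15-day PDA culture, 20 °C), held 4-5 days at 20 °C. Control value calculated from diseased area against untreated plants; three replicates.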
# [20] = system: Puccinia recondita; test: Fungicidal activity against Puccinia recondita infected first leaf stage of wheat plant at 125 mg/l applied as spray after 10 days under green house conditions relative to control; procedure, shortened: as §2
# [21] = system: Puccinia recondita; test: Fungicidal activity against Puccinia recondita infected first leaf stage of wheat plant at 250 mg/l applied as spray after 10 days under green house conditions relative to control; procedure, shortened: as §2
# [22] = system: Phytophthora infestans; test: Fungicidal activity against Phytophthora infestans infected second leaf-stage of tomato plant at 125 mg/l applied as spray after 4 days under green house conditions relative to control
# [23] = system: Phytophthora infestans; test: Fungicidal activity against Phytophthora infestans infected second leaf-stage of tomato plant at 250 mg/l applied as spray after 4 days under green house conditions relative to control
# [24] = system: Botrytis cinerea; test: Fungicidal activity against Botryotinia fuckeliana infected first-leaf stage of cucumber plant at 250 mg/l applied as spray after 4 to 5 days under green house conditions relative to control; procedure, shortened: as §5
# [25] = system: Rhizoctonia solani; test: Fungicidal activity against Rhizoctonia solani infected in third leaf stage of rice plant at 125 mg/l applied as spray after 5 days under green house conditions relative to control; procedure, shortened: as §3
# [26] = system: Rhizoctonia solani; test: Fungicidal activity against Rhizoctonia solani infected in third leaf stage of rice plant at 250 mg/l applied as spray after 5 days under green house conditions relative to control; procedure, shortened: as §3
# [27] = system: Pyricularia grisea; test: Fungicidal activity against Magnaporthe grisea infected second leaf stage of rice plant at 125 mg/l applied as spray after 5 days under green house conditions relative to control; procedure, shortened: as §4
# [28] = system: Pyricularia grisea; test: Fungicidal activity against Magnaporthe grisea infected second leaf stage of rice plant at 250 mg/l applied as spray after 5 days under green house conditions relative to control; procedure, shortened: as §4
# [29] = system: Blumeria graminis; test: Fungicidal activity against Blumeria graminis infected first-leaf stage of barley plant at 125 mg/l applied as spray under green house conditions relative to control
# [30] = system: Blumeria graminis; test: Fungicidal activity against Blumeria graminis infected first-leaf stage of barley plant at 250 mg/l applied as spray under green house conditions relative to control; procedure, shortened: as §1
SMILES,Activity [1] [%],Activity [2] [%],Activity [3] [%],Activity [4] [%],Activity [5] [%],Activity [6] [%],Activity [7] [%],Activity [8] [%],Activity [9] [%],Activity [10] [%],Activity [11] [%],Activity [12] [%],other results
CC1(C)C2CCC1(C)C(O)C2 (stereo not drawn) [BORNEOL],0,0,0,0,0,0,0,0,0,0,0,0,
N#Cc1c(Cl)c(Cl)c(Cl)c(C#N)c1Cl [CHLOROTHALONIL],,,,,,,,,,,,,Activity [13]: 0%; Activity [14]: 0%; Activity [15]: 95%; Activity [16]: 0%; Activity [17]: 0%; Activity [18]: 0%
COc1cc(/C=C/C(=O)CC(=O)/C=C/c2ccc(O)c(OC)c2)ccc1O [CURCUMIN],0,0,100,100,100,100,40,70,85,63,0,0,Activity [19]: 0%; Activity [20]: 63%; Activity [21]: 76%; Activity [22]: 57%; Activity [23]: 85%; Activity [24]: 15%; Activity [25]: 26%; Activity [26]: 45%; Activity [27]: 0%; Activity [28]: 0%; Activity [29]: 0%; Activity [30]: 0%
CN(C)S(=O)(=O)N(SC(F)(Cl)Cl)c1ccccc1 [DICHLOFLUANID],,,,,,,,,,,,,Activity [13]: 92%; Activity [14]: 0%; Activity [15]: 0%; Activity [16]: 0%; Activity [17]: 0%; Activity [18]: 0%
CC12CCC(CC1)C(C)(C)O2 [EUCALYPTOL],0,0,0,0,0,0,0,0,0,0,0,0,
C=C1CCC2(C(C)C)CC12 (stereo not drawn) [SABINENE],0,0,0,0,0,0,0,0,0,0,0,0,
CC(C)=CC(=O)C[C@H](C)C1=CCC(C)=CC1 [TURMERONE],0,,0,0,0,0,0,0,0,0,0,0,
